Experimental data published in ChEMBL document CHEMBL1649460, “Integron mobilization unit as a source of mobility of antibiotic resistance genes” (2009).
Values after ≈ are worked out from the molar mass of the structure shown.

Key:
[1] = test system: Escherichia coli; test: Antimicrobial activity against Escherichia coli J53 harboring pCHE-B plasmid expressing blaSHV-5 gene by agar dilution method; format: functional
[2] = test system: Enterobacter cloacae; test: Antimicrobial activity against Enterobacter cloacae CHE-2 harboring blaGES-5 and blaSHV-5 gene by agar dilution method; format: functional
Procedure, shortened: (§1)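 MICs by agar dilution, with β-lactams tested alone. Colistin was the exception, read by Etest strip. Results interpreted according to CLSI guidelines.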

[3] = test system: Pseudomonas aeruginosa; test: Antimicrobial activity against Pseudomonas aeruginosa PU21 by agar dilution method; format: functional; procedure, shortened: as §1
[4] = test system: Pseudomonas aeruginosa; test: Antimicrobial activity against Pseudomonas aeruginosa PU21 harboring pCHE-A plasmid expressing blaGES-5 gene by agar dilution method; format: functional
Procedure, shortened: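 Natural plasmid pCHE-A was electrotransformed into electrocompetent P. aeruginosa PU21, and transformants were selected on agar with ticarcillin 100 µg/ml. MICs by agar dilution, with β-lactams tested alone; colistin by Etest. Interpreted per CLSI.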

[5] = test system: Escherichia coli; test: Antimicrobial activity against Escherichia coli J53 harboring pCHE-A plasmid expressing blaGES-5 gene by agar dilution method; format: functional
[6] = test system: Escherichia coli; test: Antimicrobial activity against Escherichia coli J53 by agar dilution method; format: functional; procedure, shortened: as §1
[7] = test system: Escherichia coli; test: Antimicrobial activity against Escherichia coli J53 harboring pCHE-A plasmid expressing blaGES-5 gene by agar dilution in presence of beta-lactamase inhibitor clavulanic acid
[8] = test system: Pseudomonas aeruginosa; test: Antimicrobial activity against Pseudomonas aeruginosa PU21 by agar dilution in presence of beta-lactamase inhibitor clavulanic acid; format: functional
Procedure, shortened: (§2)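 Agar dilution MICs of β-lactams, each tested with clavulanic acid held at a fixed 4 µg/ml. Results interpreted according to CLSI guidelines.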

[9] = test system: Enterobacter cloacae; test: Antimicrobial activity against Enterobacter cloacae CHE-2 harboring blaGES-5 and blaSHV-5 gene by agar dilution in presence of beta-lactamase inhibitor clavulanic acid; format: functional; procedure, shortened: as §2
[10] = test system: Escherichia coli; test: Antimicrobial activity against Escherichia coli J53 by agar dilution in presence of beta-lactamase inhibitor clavulanic acid
[11] = test system: Pseudomonas aeruginosa; test: Antimicrobial activity against Pseudomonas aeruginosa PU21 harboring pCHE-A plasmid expressing blaGES-5 gene by agar dilution in presence of beta-lactamase inhibitor clavulanic acid; format: functional
Procedure, shortened: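 MICs by agar dilution. Beta-lactams tested alone and with clavulanic acid held at a fixed 4 µg/ml. Results were interpreted against CLSI guidelines.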

[12] = test system: Escherichia coli; test: Antimicrobial activity against Escherichia coli J53 harboring pCHE-B plasmid expressing blaSHV-5 gene by agar dilution in presence of beta-lactamase inhibitor clavulanic acid

C[C@@H](O)[C@H]1C(=O)N2C(C(=O)O)=C(SCCNC=N)C[C@H]12 [IMIPENEM ANHYDROUS]
MIC [1]: 0.06 µg/mL (≈ 0.2 µM) | MIC [2]: > 32 µg/mL | MIC [3]: 2 µg/mL (≈ 6.68 µM) | MIC [4]: 16 µg/mL (≈ 53.4 µM) | MIC [5]: 1 µg/mL (≈ 3.34 µM)

CO[C@@]1(NC(=O)Cc2cccs2)C(=O)N2C(C(=O)O)=C(COC(N)=O)CS[C@@H]21 [CEFOXITIN]
MIC [1]: 4 µg/mL (≈ 9.36 µM) | MIC [2]: > 512 µg/mL | MIC [3]: > 512 µg/mL | MIC [5]: 128 µg/mL (≈ 299 µM) | MIC [6]: 4 µg/mL (≈ 9.36 µM)

CC(C)(O/N=C(\C(=O)N[C@@H]1C(=O)N2C(C(=O)[O-])=C(C[n+]3ccccc3)CS[C@H]12)c1csc(N)n1)C(=O)O [CEFTAZIDIME]
MIC [7]: 16 µg/mL | MIC [8]: 1 µg/mL | MIC [9]: 256 µg/mL | MIC [1]: 256 µg/mL (≈ 468 µM) | MIC [10]: 0.06 µg/mL | MIC [2]: > 512 µg/mL | MIC [3]: 1 µg/mL (≈ 1.83 µM) | MIC [4]: 256 µg/mL (≈ 468 µM) | MIC [11]: 64 µg/mL | MIC [5]: 128 µg/mL (≈ 234 µM) | MIC [12]: 4 µg/mL | MIC [6]: 0.06 µg/mL (≈ 0.11 µM)

C[C@@H](O)[C@H]1C(=O)N2C(C(=O)O)=C(S[C@@H]3CN[C@H](C(=O)N(C)C)C3)[C@H](C)[C@H]12 [MEROPENEM]
MIC [1]: 0.06 µg/mL (≈ 0.156 µM) | MIC [2]: > 32 µg/mL | MIC [3]: 0.5 µg/mL (≈ 1.3 µM) | MIC [4]: > 32 µg/mL | MIC [5]: 0.25 µg/mL (≈ 0.652 µM) | MIC [6]: 0.03 µg/mL (≈ 0.0782 µM)

CC1(C)S[C@@H]2[C@H](NC(=O)[C@H](N)c3ccc(O)cc3)C(=O)N2[C@H]1C(=O)O [AMOXICILLIN]
MIC [7]: 16 µg/mL | MIC [8]: > 512 µg/mL | MIC [9]: > 256 µg/mL | MIC [1]: > 512 µg/mL | MIC [10]: 2 µg/mL | MIC [2]: > 512 µg/mL | MIC [3]: > 512 µg/mL | MIC [5]: > 512 µg/mL | MIC [12]: 4 µg/mL | MIC [6]: 2 µg/mL (≈ 5.47 µM)

C[C@@H](O)[C@H]1C(=O)N2C(C(=O)O)=C(S[C@@H]3CN[C@H](C(=O)Nc4cccc(C(=O)O)c4)C3)[C@H](C)[C@H]12 [ERTAPENEM]
MIC [1]: 0.06 µg/mL (≈ 0.126 µM) | MIC [2]: > 32 µg/mL | MIC [3]: 8 µg/mL (≈ 16.8 µM) | MIC [4]: > 32 µg/mL | MIC [5]: 0.12 µg/mL (≈ 0.252 µM) | MIC [6]: 0.03 µg/mL (≈ 0.0631 µM)
